Measured values taken from paper PMC4085996 (ChemMedChem, 2014).
Where “and” joins values, the source holds several entries; their conditions need not be identical. Equal entries are not always repeated. Where two headings read alike, the source gives them in different places.

What was measured:
[1] = test system: HIV-1 NL4-3 (wild-type) virus; experiment: microbe, parasite or virus in culture; assay type: cell-based
[2] = test system: TZM-bl cells; experiment: CytoTox-Glo cytotoxicity assay; assay type: cell-based; conditions: one day, average of two independent tests
Procedure, shortened: (§1)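 Run alongside the antiviral assays. TZM-bl cells were cultured for one day with graded concentrations of test compound. Percent viable cells was determined with the CytoTox-Glo kit according to the manufacturer's protocol.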

[3] = Microsomal stability assay; assay type: in vitro ADME; conditions: 1 μM compound, 0.1 mg/mL human liver microsomes, 37 °C
[4] = Aqueous solubility measurement; assay type: physicochemical; conditions: triplicate; for Aqueous solubility pH 2.0: pH 2.0, HPLC method; for Aqueous solubility pH 7.4: pH 7.4, HPLC method
[5] = Log P measurement; assay type: physicochemical; conditions: measured at pH7.4 by HPLC method, triplicate
[6] = test system: HIV-1 RT multidrug-resistant (RTMDR) viral strain; conditions: read-out: EC50 RTMDR (prior studies); same assays for leads and drugs; cited from earlier work
[7] = test system: HIV-1 IIIB (wt); experiment: HIV-1 infection assay using MT-2 cells; assay type: cell-based
Procedure, shortened: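 MT-2 cells (10^4/well) infected overnight with 100 TCID50 HIV-1 IIIB in RPMI 1640 plus 10% FBS, with or without graded concentrations of test compound. Medium then replaced with compound-free medium. On day 4 post-infection, supernatants mixed with equal volume 5% Triton X-100 and p24 antigen quantified by ELISA. EC50 calculated from percent inhibition of p24 production.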

[8] = test system: HIV-1 RTMDR (RT L74V, M41L, V106A, T215Y); assay type: cell-based; conditions: TZM-bl cells; for Resistance fold change RTMDR: versus NL4-3(wt); for EC50: read-out: EC50 RTMDR
[9] = test system: HIV-1 A17 (K103N and Y181C); assay type: cell-based; conditions: MT-2 cells; for Resistance fold change A17: versus IIIB (wt); for EC50: read-out: EC50 A17
[10] = test system: HIV-1 NL4-3 E138K mutant; assay type: cell-based; conditions: TZM-bl cells; for Resistance fold change E138K: versus NL4-3(wt); for EC50: read-out: EC50 E138K
[11] = test system: HIV-1 wild-type and resistant viral strains with RTMDR, K101E or E138K mutation; experiment: Text summary: antiviral potency over wild-type and resistant strains; assay type: cell-based
[12] = test system: HIV-1 NL4-3 K101E mutant; assay type: cell-based; conditions: TZM-bl cells; for Resistance fold change K101E: versus NL4-3(wt); for EC50: read-out: EC50 K101E
[13] = CytoTox-Glo cytotoxicity assay; assay type: cell-based; conditions: human, TZM-bl cells
Procedure, shortened: as §1

[14] = read-out: EC50 (NL4-3 infection of TZM-bl cells), mean ± SD, at least three independent experiments
[15] = read-out: EC50 IIIB (wt), MT-2 cells
[16] = read-out: EC50 NL4-3(wt), TZM-bl cells, Table 2

## N#C/C(=C\c1cc(F)c(Oc2ccc(N)c(Nc3ccc(C#N)cc3)n2)c(F)c1)C(N)=O [6h, (E)-6-[4”-(3-Amino-2-cyano-3-oxoprop-1-enyl)-2”,6”-difluoro]phenoxy-N^2-(4′-cyanophenyl)pyridin-2,3-diamine]
[1]; [14]
  EC50: 370 ± 59 nM
[2]
  CC50: 15800 nM

## N#Cc1ccc(Nc2nc(Oc3c(F)cc(Br)cc3F)ccc2N)cc1 [6b]
[1]; [14]
  EC50: 7.43 ± 1.1 nM
[2]
  CC50: > 9590 nM

## N#C/C=C/c1cc(Cl)c(Oc2ccc(N)c(Nc3ccc(C#N)cc3)n2)c(Cl)c1 [8d, (E)-N^2-(4′-Cyanophenyl)amino-6-(4”-cyanovinyl-2”,6”-dichloro)phenoxypyridin-3-amine]
[3]
  HLM t1/2: 39.61 min
[4]
  Aqueous solubility pH 2.0: 0.81 μg/mL
  Aqueous solubility pH 7.4: 0.70 μg/mL
[1]; [14]
  EC50: 8.14 ± 2.49 nM
[2]
  CC50: 10700 nM
[5]
  log P: >5

## Cc1cc(C#N)cc(C)c1Oc1nc(Nc2ccc(C#N)cc2)nc(N)c1Br [1a, etravirine]
[6]
  EC50: 1 nM

## N^2-(4′-Cyanophenyl)amino-6-(4”-(2-cyano)propylcarbamoyl-2”,6”-difluoro)phen oxypyridin-3-amine [6m]
[1]; [14]
  EC50: 350 ± 52 nM
[2]
  CC50: 15100 nM

## CC(=O)OCc1cc(F)c(Oc2ccc(N)c(Nc3ccc(C#N)cc3)n2)c(F)c1 [6d, N^2-(4′-Cyanophenyl)amino-6-(2”,6”-difluoro-4”-acetoxymethyl)phenoxypyridin-3-amine]
[1]; [14]
  EC50: 290 ± 46 nM

## COc1cc(/C=C/C#N)cc(Br)c1Oc1ccc(N)c(Nc2ccc(C#N)cc2)n1 [8c, (E)-6-(2”-Bromo-4”-cyanovinyl-6”-methoxy)phenoxy-N^2-(4′-cyanophenyl) pyridin-2,3-diamine]
[7]; [15]
  EC50: 4.53 nM
[8]
  Resistance fold change RTMDR: 1.1
  EC50: 3.46 nM
[9]
  Resistance fold change A17: 18.6
  EC50: 84.4 nM
[10]
  Resistance fold change E138K: 2.1
  EC50: 6.93 nM
[11]
  resistance fold change (RFC), range over resistant strains: 1.1–2.1
[3]
  HLM t1/2: 54.7 min and 54.71 min
[4]
  Aqueous solubility pH 2.0: 0.82 μg/mL
  Aqueous solubility pH 7.4: 0.50 μg/mL
[1]; [14]
  EC50: 3.25 ± 0.89 nM
[1]; [16]
  EC50: 3.25 nM
[2]
  CC50: 21000 nM
[5]
  log P: 3.31
[12]
  Resistance fold change K101E: 1.2
  EC50: 3.9 nM

## N#Cc1ccc(Nc2nc(Oc3c(F)cc(CO)cc3F)ccc2N)cc1 [6c, N^2-(4′-Cyanophenyl)amino-6-(2”,6”-difluoro-4”-hydroxymethyl)phenoxypyridine-3-amine]
[1]; [14]
  EC50: 57.1 ± 9.2 nM
[2]
  CC50: > 27200 nM

## N#Cc1ccc(Nc2nc(Oc3c(F)cc(C#N)cc3F)ccc2N)cc1 [6f, N^2-(4′-Cyanophenyl)amino-6-(2”,6”-difluoro-4”-cyano)phenoxypyridin-3-amine]
[1]; [14]
  EC50: 5.16 ± 1.57 nM
[2]
  CC50: > 9390 nM

## N#Cc1ccc(Nc2nc(Oc3c(F)cc(C=NO)cc3F)ccc2N)cc1 [6e, N^2-(4′-Cyanophenyl)amino-6-(2”,6”-difluoro-4”-(hydroxyimino)methyl)phenoxy pyridin-3-amine]
[1]; [14]
  EC50: 261 ± 55.1 nM
[2]
  CC50: > 26200 nM

## CCCOC(=O)c1cc(F)c(Oc2ccc(N)c(Nc3ccc(C#N)cc3)n2)c(F)c1 [6j, N^2-(4′-Cyanophenyl)amino-6-(2”,6”-difluoro-4”-propylcarbmethoxy)phenoxypyr idin-3-amine]
[1]; [14]
  EC50: 99 ± 19 nM
[2]
  CC50: 15300 nM

## N#Cc1ccc(Nc2nc(Oc3c(F)cccc3F)ccc2N)cc1 [6a, N^2-(4′-Cyanophenyl)amino-6-(2”,6”-difluoro)phenoxypyridin-3-amine]
[8]
  Resistance fold change RTMDR: 0.52
  EC50: 3.55 nM
[10]
  Resistance fold change E138K: 4.3
  EC50: > 29 nM
[3]
  HLM t1/2: 44.01 min
[4]
  Aqueous solubility pH 2.0: 8.42 μg/mL
  Aqueous solubility pH 7.4: 1.58 μg/mL
[1]; [14]
  EC50: 6.78 ± 1.18 nM
[1]; [16]
  EC50: 6.78 nM
[2]
  CC50: 19200 nM
[5]
  log P: >5
[12]
  Resistance fold change K101E: 7.82
  EC50: 53 nM

## N#C/C=C/c1cc(F)c(Oc2ccc(N)c(Nc3ccc(C#N)cc3)n2)c(F)c1 [6g, (E)-N^2-(4′-Cyanophenyl)amino-6-(4”-cyanovinyl-2”,6”-difluoro)phenoxypyridin-3-amine]
[7]; [15]
  EC50: 1.11 nM
[8]
  Resistance fold change RTMDR: 46.3
  EC50: 34.7 nM
[9]
  Resistance fold change A17: > 450
  EC50: > 500 nM
[10]
  Resistance fold change E138K: 10.3
  EC50: 7.71 nM
[3]
  HLM t1/2: 76.46 min
[4]
  Aqueous solubility pH 2.0: 1.27 μg/mL
  Aqueous solubility pH 7.4: 0.72 μg/mL
[1]; [14]
  EC50: 0.75 ± 0.18 nM
[1]; [16]
  EC50: 0.75 nM
[2]
  CC50: 11000 nM
[5]
  log P: 3.48
[12]
  Resistance fold change K101E: 9.6
  EC50: 7.2 nM

## CC(=O)CCc1cc(F)c(Oc2ccc(N)c(Nc3ccc(C#N)cc3)n2)c(F)c1 [6i, N^2-(4′-Cyanophenyl)amino-6-(2”,6”-difluoro-4”-(3-oxobutyl)phenoxy)pyridin-3-amine]
[1]; [14]
  EC50: 4.66 ± 0.95 nM
[2]
  CC50: > 9800 nM

## N#CCCc1cc(F)c(Oc2ccc(N)c(Nc3ccc(C#N)cc3)n2)c(F)c1 [6l, 6-(4”-(2-Cyanoethyl)-2”,6”-difluoro)phenoxy-N^2-(4′-cyanophenyl)aminopyridin-3-amine]
[1]; [14]
  EC50: 2.81 ± 0.59 nM
[2]
  CC50: > 10200 nM

## N#Cc1ccc(Nc2nc(Oc3c(Br)cc(C#N)cc3Br)ccc2N)cc1 [8a, 6-(4”-Cyano-2”,6”-dibromo)phenoxy-N^2-(4′-cyanophenyl)pyridin-2,3-diamine]
[7]; [15]
  EC50: 12.4 nM
[8]
  Resistance fold change RTMDR: 2.6
  EC50: 2.47 nM
[9]
  Resistance fold change A17: 30.8
  EC50: 384 nM
[10]
  Resistance fold change E138K: 5.8
  EC50: 5.44 nM
[3]
  HLM t1/2: 41.66 min
[4]
  Aqueous solubility pH 2.0: 0.79 μg/mL
  Aqueous solubility pH 7.4: 0.72 μg/mL
[1]; [14]
  EC50: 0.99 nM and 0.93 nM
[1]; [16]
  EC50: 0.93 nM
[2]
  CC50: 13200 nM
[5]
  log P: 3.30
[12]
  Resistance fold change K101E: 3.3
  EC50: 3.09 nM

## COc1cc(/C=C/C#N)ccc1Oc1ccc(N)c(Nc2ccc(C#N)cc2)n1 [8e, (E)-N^2-(4′-Cyanophenyl)amino-6-(2”-methoxy-4”-cyanovinyl)phenoxypyridin-3-amine]
[1]; [14]
  EC50: 16.7 ± 4.33 nM
[2]
  CC50: > 20600 nM

## N#C/C=C/c1cc(Br)c(Oc2ccc(N)c(Nc3ccc(C#N)cc3)n2)c(Br)c1 [8b, (E)-N^2-(4′-Cyanophenyl)amino-6-(4”-cyanovinyl-2”,6”-dibromo)phenoxypyridin-3-diamine]
[7]; [15]
  EC50: 3.04 nM
[8]
  Resistance fold change RTMDR: 2.2
  EC50: 0.74 nM
[9]
  Resistance fold change A17: 65.7
  EC50: 200 nM
[10]
  Resistance fold change E138K: 12.4
  EC50: 4.11 nM
[3]
  HLM t1/2: 21.87 min
[4]
  Aqueous solubility pH 2.0: 0.63 μg/mL
  Aqueous solubility pH 7.4: 0.62 μg/mL
[1]; [14]
  EC50: 0.33 ± 0.09 nM
[1]; [16]
  EC50: 0.33 nM
[2]
  CC50: 8220 nM
[5]
  log P: 3.55
[12]
  Resistance fold change K101E: 23.1
  EC50: 7.63 nM

## N#Cc1ccc(Nc2nc(Oc3c(F)cc(/C=C/C(N)=O)cc3F)ccc2N)cc1 [6k, (E)-N^2-(4′-Cyanophenyl)amino-6-(2”,6”-difluoro-4”-(2-carbamoyl)vinyl)phenoxy pyridin-3-amine]
[1]; [14]
  EC50: 614 ± 118 nM
[2]
  CC50: > 24600 nM

## Cc1cc(/C=C/C#N)cc(C)c1Nc1ccnc(Nc2ccc(C#N)cc2)n1 [1b, rilpivirine, reference compound]
[7]; Human immunodeficiency virus 1, IIIB, MT2, read-out: EC50 IIIB (wt)
  EC50: 0.49 nM
[6]
  EC50: 0.49 nM
[3]
  HLM t1/2: 39.52 min
[1]; Human immunodeficiency virus 1, NL43, TZM-bl, read-out: EC50 NL4-3(wt)
  EC50: 0.44 nM
[13]
  CC50 at 1 day: 19400 nM

## N#Cc1ccc(Nc2nc(Oc3c(F)cc(CCCO)cc3F)ccc2N)cc1 [6n, N^2-(4′-Cyanophenyl)amino-6-(2”,6”-difluoro-4”-(3-hydroxypropyl)phenoxy) pyridin-3-amine]
[1]; [14]
  EC50: 48 ± 9.8 nM
[2]
  CC50: > 25200 nM
